The values below come from ChEMBL document CHEMBL4251734, “Study on Liposomal Encapsulation of New Bodipy Sensitizers for Photodynamic Therapy” (ACS Med Chem Lett, 2018).

SMILES strings stand for the structures. The source made the active and inactive calls. The calls are words filed in the database; no cut-off is given here.

The test system of series [1] is SK-OV-3. Put plainly: Photocytotoxicity in human SKOV3 cells assessed as cell death at 0.1 to 1 uM incubated for 6 hrs followed by PDT-1200 light irradiation at 20 J/cm2 measured after 16 hrs by MTT assay. The class given is functional, cell-based. In short, it runs like this:
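Free photosensitizer, not encapsulated in liposomes, was added to SK-OV-3 cells. The cells were then exposed to light at 20 J cm^-2, a dose chosen from a preliminary light-dose series. A dark plate served as the control. Viability was read by MTT, and IC50 was taken as the PS concentration killing 50% of cells. Each light treatment was done in triplicate.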

Series [2] is described as follows: Dark toxicity in human SKOV3 cells assessed as cell death at 0.1 to 1 uM incubated for 6 hrs using liposome-encapsulated compound by MTT assay. The class given is cell-based. Conditions: sk-ov-3, 6 h. In outline: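 Liposomes of egg phosphatidylcholine, DOPE and photosensitizer at mole ratio 70:25:5. The PS content of the liposomes was estimated from absorbance after dissolving them in DMSO, read against standard curves of each pure PS in DMSO. Treated SK-OV-3 plates were kept shielded from all light, including stray light, as the dark control. Viability was read by MTT. Triplicate.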

Series [3] concerns SK-OV-3. Put plainly: Photocytotoxicity in human SKOV3 cells assessed as cell death incubated for 6 hrs followed by PDT-1200 light irradiation at 20 J/cm2 measured after 16 hrs using liposome-encapsulated compound by MTT assay. Format: functional, cell-based. Particulars: SK-OV-3, light or radiation study. In short, it runs like this: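 Photosensitizer was loaded into egg phosphatidylcholine/DOPE liposomes (mole ratio EPC:DOPE:PS 70:25:5). Loaded PS was quantified by absorbance in DMSO against standard curves. SK-OV-3 cells were treated and irradiated at 20 J cm^-2, with a dark plate as the control. Viability was read by MTT. IC50 was taken as the PS concentration killing 50% of cells. Triplicate.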

Take `CC1=C(I)C(/C=C/c2ccccc2OCc2ccccn2)=[N+]2C1=C(c1ccc([N+](=O)[O-])cc1)c1c(C)c(I)c(/C=C/c3ccccc3OCc3ccccn3)n1[B-]2(F)F`: in series [1], the outcome was inactive. Further, the Activity result in series [2] was “Non-Toxic”. In addition, the IC50 in series [3] came out at 650 nM.

Regarding `COc1cc(/C=C/C2=[N+]3C(=C(c4ccc([N+](=O)[O-])cc4)c4c(C)c(I)c(/C=C/c5cc(OC)c(OC)cc5[N+](=O)[O-])n4[B-]3(F)F)C(C)=C2I)c([N+](=O)[O-])cc1OC`, the result in series [1] was inactive. Besides, the Activity entry in series [2] is “Non-Toxic”. Moreover, the IC50 in series [3] is 860 nM.

Take `C=Cc1c(C)c2cc3nc(c(CC(=O)O)c4[nH]c(cc5nc(cc1[nH]2)C(C)=C5CC)c(C)c4C(=O)O)[C@@H](CCC(=O)O)[C@@H]3C` [CHLORIN E6]: in series [3], the IC50 stood at 390 nM.

With `COc1ccc(/C=C/C2=[N+]3C(=C(c4ccccc4)c4c(C)c(I)c(/C=C/c5ccc(OC)c(OC)c5)n4[B-]3(F)F)C(C)=C2I)cc1OC`, in series [1], the outcome was inactive. The Activity entry in series [2] is recorded as “Non-Toxic”. For the same compound, in series [3], the IC50 was found to be 880 nM.

For `COc1ccc(/C=C/C2=[N+]3C(=C(c4ccc([N+](=O)[O-])cc4)c4c(C)c(I)c(/C=C/c5ccc(OC)c(OC)c5)n4[B-]3(F)F)C(C)=C2I)cc1OC`, in series [1], the result was inactive. In series [2], the Activity result is “Non-Toxic”. Also, the IC50 in series [3] is 350 nM.
